# An excerpt weighted towards active compounds, which were near 3.5% of everything screened.
# MrgX1 antag: blocks BAM8-22 activation of human MrgX1 receptor; Q96LB2; MRGX1-HEK293 calcium flux, Fluo-4, BAM8-22 antagonism; hits give low values; 1.3% of 310,000 active; B-score at 10 µM;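 active = calcium-response B-score plate-corrected more than 3 library SD below zero, starting fluorescence within 5 deviations, no agonist response on first addition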;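 also: peak minus trough fluorescence over baseline after final BAM8-22 challenge near maximal dose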
# Target sequence (Q96LB2 whole entry, looked up): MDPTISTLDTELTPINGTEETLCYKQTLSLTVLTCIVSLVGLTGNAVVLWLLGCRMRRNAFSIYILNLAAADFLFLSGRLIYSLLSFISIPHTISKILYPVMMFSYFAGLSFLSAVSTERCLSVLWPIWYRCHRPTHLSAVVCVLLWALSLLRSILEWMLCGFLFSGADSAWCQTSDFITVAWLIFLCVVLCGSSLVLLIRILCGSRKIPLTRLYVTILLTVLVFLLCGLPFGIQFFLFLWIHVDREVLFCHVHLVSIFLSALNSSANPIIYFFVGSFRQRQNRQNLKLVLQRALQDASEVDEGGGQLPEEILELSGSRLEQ
# RGS4 act: potentiators or activators of RGS4. 0.92% of 310,000 active. B-score at 10 µM. AID 463111. HEK293 M3R/inducible RGS4, carbachol calcium flux Fluo4; hits give low values;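 active = B-score of the integrated calcium signal more than 4 SD below the library mean, with starting fluorescence not abnormally high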;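 also: negative B-score means reduced calcium response which marks RGS4 activation or potentiation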
#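 Test system: HEK293 cells with stable M3R and inducible RGS4; also added: carbachol at ECmax as muscarinic agonist stimulus; schedule: dye loading 30 min 37 °C, buffer rest 30 min RT; technique: kinetic calcium fluorescence imaging with Fluo4-AM dye, 2 µM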
# MrgX1 agonist: agonists of human MrgX1 receptor. MrgX1-HEK293 cells, Fluo-4 calcium fluorescence, agonist mode; hits give high values. Q96LB2. 0.44% of 310,000 active. B-score at 10 µM;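 active = calcium response B-score plate-corrected fluorescence ratio at least 3 library SD, with starting fluorescence B-score inside 5 SD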
#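 Test system: HEK293 cells stably expressing human MrgX1 receptor; Input: fifteen thousand cells per well; Dosing: compound delivered in addition one of three; Schedule: overnight seeding, then 1 h dark dye loading; Technique: Fluo-4 NW calcium fluorescence; Measure: B-scored fluorescence response ratio; Controls: positive and negative controls per plate.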
# MrgX1 PAM: allosterically activates human MrgX1 receptor signaling. Q96LB2. 0.63% of 310,000 active. MrgX1-HEK293, Fluo-4 calcium flux, FDSS; hits give high values. B-score at 10 µM;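 active = plate-corrected calcium response at least 3 library SD above typical, normal starting fluorescence, not activating the receptor alone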;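 also: compound read alongside a low EC10 to EC30 dose of BAM8-22 agonist; peak minus trough fluorescence over baseline measured at the second addition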
# RGS4 inh: human RGS4 inhibition; P49798; HEK293 M3R/RGS4 inducible, Fluo-4 calcium flux; hits give high values; triggered by carbachol at its EC20; B-score at 10 µM; 0.45% of 310,000 active; AID 463165;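 active = B-score, a plate-corrected calcium signal, over three deviations above library mean, with baseline fluorescence within five deviations of library mean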;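 also: RGS4 expression induced by doxycycline in cells with stable M3 receptor; B-score is computed from the integrated fluorescence ratio over baseline after carbachol; higher B-score means a larger calcium signal and so more RGS4 inhibition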
# Target sequence (P49798 whole entry, looked up): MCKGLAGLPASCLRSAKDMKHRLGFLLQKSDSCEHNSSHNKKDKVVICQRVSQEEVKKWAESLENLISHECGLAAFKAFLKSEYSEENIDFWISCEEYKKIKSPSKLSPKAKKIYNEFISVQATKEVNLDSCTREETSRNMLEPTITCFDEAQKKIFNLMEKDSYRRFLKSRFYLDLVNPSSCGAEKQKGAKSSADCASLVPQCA
# MrgX1 ant reconf: reconfirmed antagonist of human MrgX1 receptor signaling | shares compounds with MrgX1 antag | MrgX1-HEK293, BAM8-22 calcium flux, Fluo-4; hits give low values | remaining BAM8-22 calcium response % of control (hits give low values), % at 10 µM | 19% of 2,300 active;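 active = remaining agonist calcium response no higher than 100% minus 3 SD of agonist-only control wells, with starting fluorescence near control levels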;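 also: agonist BAM8-22 given at a near maximal EC90 to ECmax level; peak minus minimum fluorescence divided by baseline after agonist addition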
# HEK293 Ca flux: counter-screen for MrgX1 antagonists: effect in parental HEK293 cells; shares compounds with MrgX1 antag; Fluo-4 calcium fluorescence, FDSS; fluorescence ratio F(max-min)/F0 at 10 µM; 2% of 4,000 active;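 active = duplicate-averaged calcium fluorescence ratio at least three times the standard deviation of buffer wells, a nonspecific response in parental cells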
# HEK293 Ca counter: MrgX1 allosteric activator counter-screen hit in parental HEK293 cells. shares compounds with MrgX1 antag. parental HEK293 calcium flux, Fluo-4 fluorescence ratio; hits give high values. fluorescence ratio F(max-min)/F0 at 10 µM. 0.4% of 4,000 active. AID 624114;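 active = calcium fluorescence ratio, averaged over duplicates, at least 3 SD of the buffer-well ratio, meaning a nonspecific response in receptor-free cells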;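 also: untransfected parental HEK293 lacking MrgX1 used as counterscreen for MrgX1 allosteric activators; fluorescence change taken during the second addition on a kinetic imager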
# HEK293 Ca cntr2: MrgX1 activator counter-screen hit in parental HEK293 cells | 8.7% of 4,000 active | Fluo-4 calcium fluorescence (FDSS); hits give high values | fluorescence ratio F(max-min)/F0 at 10 µM | shares compounds with MrgX1 antag | AID 624115;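 active = calcium fluorescence ratio at least three times the spread of buffer wells, meaning a non-specific response in parental cells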
# Numbers without * were called inactive; i = inactive; · = not tested or not shown; ! = not active in a repeat.
SMILES,MrgX1 antag,RGS4 act,MrgX1 agonist,MrgX1 PAM,RGS4 inh,MrgX1 ant reconf,HEK293 Ca flux,HEK293 Ca counter,HEK293 Ca cntr2
COC(=O)c1ccccc1OCCCOc1ccc(C)cc1OC,i,i,i,i,i,·,·,·,·
Cc1ccc(C(CNS(=O)(=O)c2ccc(Cl)cc2)N2CCN(C)CC2)cc1 (centres undefined),-5*,i,i,i,i,78%*,i,i,i
Cc1nc2c(-c3ccc(Cl)cc3)cnn2c2c1CCC2,-5.1*,i,i,i,i,i,i,i,i
Cc1c(C#N)c2ccccc2n1CC(=O)NCC1CCCO1 (centres undefined),-5.1*,i,i,i,i,i,i,i,i
CCc1ccc(NC(=O)NC2CCCCCCC2)cc1,i,i,i,i,i,·,·,·,·
CCCCOCCCNc1ncnc2c1[nH]c1ccccc12,-14*,i,i,i,i,26%*,i,i,i
Cc1ccc2[nH]c(=O)c(CN(CCN3CCOCC3)C(=O)Nc3ccc(F)cc3)cc2c1,-5.2*,i,i,i,i,i,i,i,i
CCC(CO)n1c(=S)[nH]c2cc(OC)c(OC)cc2c1=O (centres undefined),-4.6*,i,i,i,i,i,i,i,i
CCc1ccc(-c2cc(C(=O)NCc3ccccn3)c3ccccc3n2)cc1,-5.3*,i,i,i,i,77%*,i,i,i
CC(C)n1c(=S)[nH]c2ccccc2c1=O,i,i,i,i,i,·,·,·,·
O=C(O)CSCC(=O)N1N=C2/C(=C/c3ccccc3)CCCC2C1c1ccccc1 (centres undefined),i,i,i,i,i,·,·,·,·
CC(N)C12CC3CC(CC(C3)C1)C2 (centres undefined),-5*!,i,i,i,i,i,i,i,i
O=C(NC1CCCCC1)c1n[nH]c2c1CCCCC2,i,·,i,i,·,·,·,·,·
COc1ccc(S(=O)(=O)Nc2ccccc2C(=O)Nc2nc(-c3ccc(F)cc3)cs2)cc1OC,-8.7*,i,i,i,i,i,i,i,i
Cc1ccc(S(=O)(=O)N2CCN(C(=O)c3ccnn3C)CC2)cc1C,-5.7*,i,i,i,i,i,i,i,i
O=C(CSc1nnc2c(n1)[nH]c1ccc(F)cc12)OCc1ccccc1,i,i,i,i,i,·,·,·,·
CCCSc1cc(N2CCCC2)nc(-c2ccccc2)n1,-5.7*,i,i,i,i,i,i,i,i
Cc1cc(-c2ccccc2N)n[nH]1,-6.4*,i,i,i,i,i,i,i,i
CCc1cc2c(=O)[nH]c(-c3ccncc3)nc2s1,-6.6*,i,i,i,i,i,i,i,i
N=C1C(c2nc3ccccc3s2)=C(O)CN1Cc1ccco1,i,i,i,i,i,·,·,·,·
CCC(=O)N1CCc2cc(S(=O)(=O)NCCC(=O)N3CCN(c4ccccc4)CC3)ccc21,i,i,i,i,i,·,·,·,·
CCO[C@H]1OC(C(=O)N2CCN(Cc3ccccc3)CC2)=C[C@@H](c2coc3ccccc3c2=O)[C@@H]1CCCO,i,i,i,i,i,·,·,·,·
CCOC(=O)Cc1csc(NC(=O)Nc2cccc(Cl)c2)n1,-7.4*,i,i,i,i,i,i,i,i
CCOc1ccc(NC(=O)CC2C(=O)N(c3ccc(OCC)cc3)C(=S)N2C2CC2)cc1 (centres undefined),i,i,i,i,i,·,·,·,·
Cc1cc(=O)oc2c(C)c(OC(C)C(=O)NC(Cc3c[nH]c4ccc(O)cc34)C(=O)O)ccc12 (centres undefined),-5.5*,i,i,i,i,i,i,i,i
SMILES,MrgX1 antag,RGS4 act,MrgX1 agonist,MrgX1 PAM,RGS4 inh,MrgX1 ant reconf,HEK293 Ca flux,HEK293 Ca counter,HEK293 Ca cntr2
C/C(N)=C(/C#N)C(=O)CSc1nc2ccccc2c(=O)n1-c1ccccc1C,i,i,i,i,i,·,·,·,·
N#CCSc1nnc(Cc2cccs2)n1C1CCCCC1,-4.7*,i,i,i,i,i,i,i,i
O=C1/C(=C\c2ccccn2)SC(=S)N1Nc1ncc(C(F)(F)F)cc1Cl,i,i,i,i,i,·,·,·,·
Cn1nc(N)c2c(-c3ccc(Cl)cc3)c(C#N)c(N)nc21,-4.7*,i,i,i,i,i,i,i,i
CC(C)CN(C(=O)COC(=O)/C=C/c1cccs1)c1c(N)n(Cc2ccccc2)c(=O)[nH]c1=O,i,i,i,i,i,·,·,·,·
COc1cc(/C=C/c2nc3ccccc3s2)cc(OC)c1O,-5.7*,i,i,i,i,i,i,i,i
c1ccc(N2CCN(c3ncnc4sc5c(c34)CCC5)CC2)cc1,i,i,i,i,i,·,·,·,·
Cn1c(=O)c2c(ncn2CCN(CCO)Cc2ccccc2)n(C)c1=O,-6.7*,i,i,i,i,81%*,i,i,i
O=C(Nc1ccc2c(c1)OCCO2)c1cc(-c2ccccc2)nc2ccccc12,-5*,i,i,i,i,i,i,i,i
CCCn1c(/N=C/c2ccccc2O)nc2ccccc21,i,i,i,i,i,·,·,·,·
Cc1nn(-c2nnc(NC3CCCCC3)nn2)c(C)c1Br,-4.5*,i,i,i,i,i,i,i,i
Cc1c(Cl)cccc1NC(=S)NCCCN(C)C,-5.5*,i,i,i,i,i,i,i,i
O=C(Cc1ccccc1)c1nc2ccccc2s1,i,i,i,i,i,·,·,·,·
Cc1ccc(NC(=O)Nc2nnc(-c3ccncc3)s2)cc1C,-6.1*,i,i,i,i,64%*,i,i,i
CCCc1nc(N2CCOCC2)c(C#N)c2c1CCCC2,i,i,i,i,i,·,·,·,·

# Screening results as filed in PubChem.
